{"source": "ChEMBL document CHEMBL3526139", "about": "“Clinical pharmacokinetics, metabolism, and drug-drug interaction of carfilzomib” (Drug Metab Dispos, 2013)", "key": {"Cytochrome P450 2C8": {"biological_target": "T1, Cytochrome P450 2C8 (Homo sapiens, UniProt P10632)", "T1 sequence (P10632 whole entry)": "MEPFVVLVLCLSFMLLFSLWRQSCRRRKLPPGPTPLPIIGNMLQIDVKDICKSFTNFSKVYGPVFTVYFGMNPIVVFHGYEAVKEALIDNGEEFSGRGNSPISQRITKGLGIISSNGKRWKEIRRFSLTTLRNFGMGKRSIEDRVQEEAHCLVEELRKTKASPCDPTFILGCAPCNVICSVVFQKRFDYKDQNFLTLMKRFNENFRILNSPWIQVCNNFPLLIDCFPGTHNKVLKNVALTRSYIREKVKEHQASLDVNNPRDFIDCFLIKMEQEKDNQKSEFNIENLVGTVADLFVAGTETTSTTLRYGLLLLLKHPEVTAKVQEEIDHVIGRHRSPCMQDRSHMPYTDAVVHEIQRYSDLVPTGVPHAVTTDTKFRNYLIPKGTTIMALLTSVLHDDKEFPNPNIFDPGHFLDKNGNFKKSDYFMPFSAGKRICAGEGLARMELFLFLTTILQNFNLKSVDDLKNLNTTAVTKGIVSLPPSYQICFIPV", "assay": "Drug metabolism in pooled human hepatocytes assessed as disapperance rate at 1 uM by LC-MS/MS analysis in presence of 30 uM CYP2C8 inhibitor montelukast", "assay_type": "ADME, cell-based, Hepatocyte", "in_short": "(§1)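 Pooled human hepatocytes in suspension (~0.5 x 10^6 viable cells/mL) were incubated with 1 µM carfilzomib at 37°C under 5% CO2, with or without isoform-selective CYP chemical inhibitors. Reactions were quenched with acetonitrile at 0, 15, 30, 60 and 120 min. Carfilzomib was quantified by non-validated LC-MS/MS after protein precipitation.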"}, "[1]": {"assay": "Drug excretion in urine of human multiple myeloma patient with normal renal function at 15 mg/m'2, iv on days 1, 2, 8, 9, 15 and 16 of 28-day cycle over 2 to 10 mins by LC-MS/MS analysis relative to total drug dose", "assay_type": "ADME, organism-based", "conditions": "read-out: Drug excretion; call rule not given here", "in_short": "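Urine was collected 0–5 h and 5–24 h after dosing on Cycle 1 Day 1, with acetonitrile added at 25% of sample volume. Carfilzomib and metabolites were quantified by LC-MS/MS (carfilzomib and M15 4.00–2000 ng/mL, M14 10.0–5000 ng/mL) and expressed as percent of dose.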"}, "Cytochrome P450 3A": {"biological_target": "Cytochrome P450 3A (Homo sapiens, UniProt P08684+P20815+Q9HB55+P24462)", "assay": "Time-dependent inhibition of CYP3A in human liver microsomes assessed as midazolam 1'-hydroxylation using midazolam as substrate measured after 25-fold diution by LC-MS/MS analysis in presence of NADPH", "assay_type": "ADME", "in_short": "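Pooled HLM (16 donors, mixed gender) preincubated in duplicate with carfilzomib 0, 0.5, 1, 3, 5 and 8 µM plus NADPH-generating system (1 mM NADP, 5 mM glucose-6-phosphate, 1 unit/mL G6PDH) for 0–30 min. Microsomal protein in preincubation: 2.5 mg/mL (testosterone) or 1.25 mg/mL (midazolam). Aliquots then diluted 25-fold into 50 mM potassium phosphate, 3 mM MgCl2, 1 mM EDTA, pH 7.4. Residual activity measured over 5 min with testosterone 200 µM or midazolam 40 µM plus NADPH-generating mixture, 37°C. KI and kinact derived.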"}, "Cytochrome P450 2D6": {"biological_target": "Cytochrome P450 2D6 (Homo sapiens, UniProt P10635)", "sequence (P10635 whole entry)": "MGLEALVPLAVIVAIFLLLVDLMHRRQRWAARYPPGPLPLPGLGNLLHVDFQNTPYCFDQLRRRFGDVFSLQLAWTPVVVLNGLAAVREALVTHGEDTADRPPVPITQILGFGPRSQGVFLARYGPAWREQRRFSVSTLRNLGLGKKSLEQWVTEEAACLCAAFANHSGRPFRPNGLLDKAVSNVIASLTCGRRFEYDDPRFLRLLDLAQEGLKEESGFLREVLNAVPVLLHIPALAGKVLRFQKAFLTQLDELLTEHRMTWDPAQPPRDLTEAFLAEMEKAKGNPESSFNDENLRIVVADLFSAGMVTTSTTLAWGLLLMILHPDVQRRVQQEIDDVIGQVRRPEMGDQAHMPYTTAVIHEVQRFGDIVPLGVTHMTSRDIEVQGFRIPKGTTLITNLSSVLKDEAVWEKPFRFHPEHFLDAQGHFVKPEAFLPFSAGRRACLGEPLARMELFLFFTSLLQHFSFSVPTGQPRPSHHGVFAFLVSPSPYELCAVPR", "assay": "Drug metabolism in pooled human hepatocytes assessed as disapperance rate at 1 uM by LC-MS/MS analysis in presence of 10 uM CYP2D6 inhibitor quinidine", "assay_type": "ADME, cell-based, Hepatocyte", "in_short": "as §1"}, "Cytochrome P450 2C9": {"biological_target": "Cytochrome P450 2C9 (Homo sapiens, UniProt P11712)", "sequence (P11712 whole entry, looked up)": "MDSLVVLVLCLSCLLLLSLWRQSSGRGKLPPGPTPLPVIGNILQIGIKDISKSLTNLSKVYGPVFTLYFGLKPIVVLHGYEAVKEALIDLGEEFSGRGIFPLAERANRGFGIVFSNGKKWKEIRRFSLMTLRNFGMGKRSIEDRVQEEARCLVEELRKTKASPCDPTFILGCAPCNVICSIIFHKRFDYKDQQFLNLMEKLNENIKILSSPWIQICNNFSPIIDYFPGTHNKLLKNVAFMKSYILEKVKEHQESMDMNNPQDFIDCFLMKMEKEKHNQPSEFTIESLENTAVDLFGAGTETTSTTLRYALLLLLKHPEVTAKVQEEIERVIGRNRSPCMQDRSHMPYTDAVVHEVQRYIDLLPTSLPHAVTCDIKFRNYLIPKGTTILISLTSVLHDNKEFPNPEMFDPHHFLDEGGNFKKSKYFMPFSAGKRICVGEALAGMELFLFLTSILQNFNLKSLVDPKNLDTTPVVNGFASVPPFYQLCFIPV", "assay": "Drug metabolism in pooled human hepatocytes assessed as disapperance rate at 1 uM by LC-MS/MS analysis in presence of 10 uM CYP2C9 inhibitor sulfaphenazole"}}, "data": [{"smiles": "CC(C)C[C@H](NC(=O)[C@H](CCc1ccccc1)NC(=O)CN1CCOCC1)C(=O)N[C@@H](Cc1ccccc1)C(=O)N[C@@H](CC(C)C)C(=O)[C@@]1(C)CO1", "note": "[CARFILZOMIB]", "values": [{"measurement": "Drug metabolism", "setting": "Cytochrome P450 2C8", "value": 0.014, "unit": "min⁻¹"}, {"measurement": "dose excreted", "setting": "[1]", "value": "< 1", "unit": "%"}, {"measurement": "inhibition (INH)", "setting": "Cytochrome P450 3A", "value": "Active"}, {"measurement": "Drug metabolism", "setting": "Cytochrome P450 2D6", "value": 0.013, "unit": "min⁻¹"}, {"measurement": "Drug metabolism", "setting": "Cytochrome P450 2C9", "value": 0.0073, "unit": "min⁻¹"}]}]}
